{"source": "ChEMBL document CHEMBL1649139", "about": "“A novel gene, erm(41), confers inducible macrolide resistance to clinical isolates of Mycobacterium abscessus but is absent from Mycobacterium chelonae” (2009)", "type_in_all_cases": "functional", "key": {"[1]": {"test_system": "Mycobacteroides abscessus", "assay": "Antimicrobial activity against Mycobacterium abscessus isolate MC958 at day 5 preincubated with 0.1 ug/ml for 3 days by broth microdilution method", "in_short": "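Clinical M. abscessus isolates were preincubated for 3 days, either in medium alone or in clarithromycin or erythromycin at 0.01 to 1 μg/ml, allowing at least two generations of growth judged by turbidity. The clarithromycin MIC was then determined by CLSI-conforming broth microdilution, with plates read on day 3 and on extended incubation (days 5 to 14).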"}, "[2]": {"test_system": "Mycobacteroides abscessus", "assay": "Antimicrobial activity against Mycobacterium abscessus isolate MC958 at day 7 preincubated with 0.1 ug/ml erythromycin for 3 days by broth microdilution method"}, "[3]": {"test_system": "Mycobacteroides abscessus", "assay": "Antimicrobial activity against Mycobacterium abscessus isolate MAB30 at day 9 preincubated with 0.1 ug/ml erythromycin for 3 days by broth microdilution method", "in_short": "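Clarithromycin MIC by CLSI-conforming broth microdilution. Before testing, cultures were preincubated for 3 days, either in medium alone or in clarithromycin or erythromycin (tested range 0.01–1 μg/ml). Preincubation ran for at least two generations, judged by turbidity increase. Plates were read on day 3 and on extended incubation at days 5 to 14.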"}, "[4]": {"test_system": "Mycobacteroides abscessus", "assay": "Antimicrobial activity against Mycobacterium abscessus isolate MC1448 at day 9 preincubated with 0.1 ug/ml for 3 days by broth microdilution method", "in_short": "(§1)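 Clarithromycin MIC by broth microdilution following CLSI guidelines. Before testing, organisms were preincubated for 3 days in medium alone or in clarithromycin or erythromycin (0.01–1 μg/ml), long enough for at least two generations judged by turbidity increase. MICs were read on day 3 and again on extended incubation out to day 14.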"}, "[5]": {"test_system": "Mycobacteroides abscessus", "assay": "Antimicrobial activity against Mycobacterium abscessus isolate MC879 at day 3 preincubated with 0.1 ug/ml erythromycin for 3 days by broth microdilution method", "in_short": "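To test inducible resistance, cultures were preincubated for 3 days in clarithromycin or erythromycin, within 0.01–1 μg/ml. The period was set so cultures passed at least two generations, judged by turbidity increase. Clarithromycin MIC was then determined by CLSI-conforming broth microdilution and read on the stated day, from day 3 up to 14.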"}, "[6]": {"test_system": "Mycobacteroides abscessus", "assay": "Antimicrobial activity against Mycobacterium abscessus isolate MC1448 at day 7 preincubated with 0.1 ug/ml erythromycin for 3 days by broth microdilution method", "in_short": "as §1"}, "[7]": {"test_system": "Mycobacteroides abscessus", "assay": "Antimicrobial activity against Mycobacterium abscessus isolate MC1448 at day 7 by broth microdilution method", "settings": "isolate MC1448, 168 h", "in_short": "as §1"}, "[8]": {"test_system": "Mycolicibacterium smegmatis", "assay": "Antimicrobial activity against Mycobacterium smegmatis transformed with erm allele Mycobacterium abscessus isolate MC1082 by broth microdilution method"}, "[9]": {"test_system": "Mycobacteroides abscessus", "assay": "Antimicrobial activity against Mycobacterium abscessus isolate MC1448 at day 5 by broth microdilution method", "settings": "isolate MC1448, 120 h", "in_short": "as §1"}}}
{"smiles": "CC[C@H]1OC(=O)[C@H](C)[C@@H](O[C@H]2C[C@@](C)(OC)[C@@H](O)[C@H](C)O2)[C@H](C)[C@@H](O[C@@H]2O[C@H](C)C[C@H](N(C)C)[C@H]2O)[C@](C)(OC)C[C@@H](C)C(=O)[C@H](C)[C@@H](O)[C@]1(C)O", "note": "[CLARITHROMYCIN]", "values": [{"measurement": "MIC", "setting": "[1]", "value": 4, "unit": "µg/mL"}, {"measurement": "MIC", "setting": "[2]", "value": "> 32", "unit": "µg/mL"}, {"measurement": "MIC", "setting": "[3]", "value": "≤ 0.5", "unit": "µg/mL"}, {"measurement": "MIC", "setting": "[4]", "value": "> 32", "unit": "µg/mL"}, {"measurement": "MIC", "setting": "[5]", "value": "≤ 0.5", "unit": "µg/mL"}, {"measurement": "MIC", "setting": "[6]", "value": "> 32", "unit": "µg/mL"}, {"measurement": "MIC", "setting": "[7]", "value": "> 32", "unit": "µg/mL"}, {"measurement": "MIC", "setting": "[8]", "value": "≤ 0.5", "unit": "µg/mL"}, {"measurement": "MIC", "setting": "[9]", "value": "> 32", "unit": "µg/mL"}]}
